According to ChEMBL document CHEMBL2146407, “Development of erlotinib derivatives as CIP2A-ablating agents independent of EGFR activity” (Bioorg Med Chem, 2012):
Active and inactive are the calls of the source. The rule behind the calls is not given here.

What was measured:
[1] = test system: SK-HEP1; assay: Cytotoxicity against human SKHEP1 cells assessed as growth inhibition after 48 hrs by MTT assay; format: functional, cell-based; conditions: SK-HEP1, 48 h
Method in brief: (§1)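 MTT read-out in SK-Hep-1 cells kept in DMEM with 10% FBS, penicillin/streptomycin and amphotericin B at 37 °C under 5% CO2. Reduced dye solubilized in DMSO and absorbance read at 570 nm. The concentration giving 50% growth inhibition was interpolated from dose–response curves.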

[2] = test system: SK-HEP1; assay: Inhibition of CIP2A expression in human SKHEP1 cells at 20 uM after 24 hrs by Western blot analysis; format: functional, cell-based
Method in brief: (§2)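 SK-Hep-1 cells (3 × 10^5 per 60 mm dish) were treated 24 h, in the primary screen at 20 μM. Lysates were loaded at 40 μg per lane and blotted for CIP2A against actin.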

[3] = target: Protein CIP2A (Homo sapiens) (UniProt Q8TCG1); assay: Inhibition of CIP2A in human SKHEP1 cells at 5 uM after 30 hrs by Western blot analysis; format: cell-based; conditions: SK-HEP1
Method in brief: (§3)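 SK-Hep-1 cells (3 × 10^5 per 60 mm dish) were exposed to 5 μM for 30 h. Lysates were loaded at 40 μg per lane and immunoblotted for CIP2A, phospho-Akt, PARP and actin.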

[4] = target: Protein CIP2A (Homo sapiens) (UniProt Q8TCG1); assay: Inhibition of CIP2A-mediated PP2A-dependent AKT phosphorylation in human SKHEP1 cells at 5 uM after 30 hrs by Western blot analysis; format: cell-based; conditions: SK-HEP1; method in brief: as §3
[5] = test system: SK-HEP1; assay: Induction of apoptosis in human SKHEP1 cells assessed as increase in PARP cleavage at 5 uM after 30 hrs by Western blot analysis; format: functional, cell-based; method in brief: as §3
[6] = test system: SK-HEP1; assay: Cytotoxicity against human SKHEP1 cells assessed as cell death after 48 hrs by MTT assay; format: functional, cell-based; conditions: SK-HEP1, 48 h; method in brief: as §1
[7] = target: T1, Epidermal growth factor receptor (Homo sapiens, UniProt P00533); assay: Inhibition of EGFR phosphorylation in human PC9 cells after 24 hrs by Western blot analysis; format: cell-based, PC-9
[8] = target: T1, Epidermal growth factor receptor; assay: Inhibition of EGFR phosphorylation in human PC9 cells at 2 uM after 24 hrs by Western blot analysis; format: cell-based; conditions: PC-9
Method in brief: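 PC9 cells (3 × 10^5 per 60 mm dish), grown in DMEM with 10% FBS at 37 °C and 5% CO2, were treated 24 h at 2 μM. Lysates were loaded at 40 μg per lane and immunoblotted for EGFR phosphorylation.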

[9] = test system: SK-HEP1; assay: Inhibition of CIP2A expression in human SKHEP1 cells after 24 hrs by Western blot analysis; format: functional, cell-based; method in brief: as §2
[10] = test system: SK-HEP1; assay: Induction of apoptosis in human SKHEP1 cells assessed as accumulation at sub-G1 phase at 5 uM after 24 hrs by propidium iodide staining based flow cytometry; format: functional, cell-based
Method in brief: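 SK-Hep-1 cells were treated 24 h at 5 μM, then trypsinized, pelleted, washed in PBS and stained with propidium iodide. Apoptotic cells were counted by flow cytometry as the sub-G1 fraction. Mean of n = 3 with SD; P <0.05 taken as significant.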

[11] = test system: SK-HEP1; assay: Induction of apoptosis in human SKHEP1 cells assessed as DNA fragmentation at 5 uM after 24 hrs by ELISA; format: functional, cell-based
Method in brief: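 DNA fragmentation was measured in SK-Hep-1 cells after 24 h of exposure, using a cell death ELISA kit.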

[12] = target: Protein CIP2A (Homo sapiens) (UniProt Q8TCG1); assay: Inhibition of CIP2A-mediated PP2A-dependent AKT phosphorylation in human SKHEP1 cells at 5 uM after 30 hrs by Western blot analysis in presence of okadaic acid; format: cell-based; conditions: SK-HEP1
[13] = test system: SK-HEP1; assay: Cytotoxicity against human SKHEP1 cells assessed as cell death after 24 hrs by MTT assay

T1 sequence (P00533 whole entry): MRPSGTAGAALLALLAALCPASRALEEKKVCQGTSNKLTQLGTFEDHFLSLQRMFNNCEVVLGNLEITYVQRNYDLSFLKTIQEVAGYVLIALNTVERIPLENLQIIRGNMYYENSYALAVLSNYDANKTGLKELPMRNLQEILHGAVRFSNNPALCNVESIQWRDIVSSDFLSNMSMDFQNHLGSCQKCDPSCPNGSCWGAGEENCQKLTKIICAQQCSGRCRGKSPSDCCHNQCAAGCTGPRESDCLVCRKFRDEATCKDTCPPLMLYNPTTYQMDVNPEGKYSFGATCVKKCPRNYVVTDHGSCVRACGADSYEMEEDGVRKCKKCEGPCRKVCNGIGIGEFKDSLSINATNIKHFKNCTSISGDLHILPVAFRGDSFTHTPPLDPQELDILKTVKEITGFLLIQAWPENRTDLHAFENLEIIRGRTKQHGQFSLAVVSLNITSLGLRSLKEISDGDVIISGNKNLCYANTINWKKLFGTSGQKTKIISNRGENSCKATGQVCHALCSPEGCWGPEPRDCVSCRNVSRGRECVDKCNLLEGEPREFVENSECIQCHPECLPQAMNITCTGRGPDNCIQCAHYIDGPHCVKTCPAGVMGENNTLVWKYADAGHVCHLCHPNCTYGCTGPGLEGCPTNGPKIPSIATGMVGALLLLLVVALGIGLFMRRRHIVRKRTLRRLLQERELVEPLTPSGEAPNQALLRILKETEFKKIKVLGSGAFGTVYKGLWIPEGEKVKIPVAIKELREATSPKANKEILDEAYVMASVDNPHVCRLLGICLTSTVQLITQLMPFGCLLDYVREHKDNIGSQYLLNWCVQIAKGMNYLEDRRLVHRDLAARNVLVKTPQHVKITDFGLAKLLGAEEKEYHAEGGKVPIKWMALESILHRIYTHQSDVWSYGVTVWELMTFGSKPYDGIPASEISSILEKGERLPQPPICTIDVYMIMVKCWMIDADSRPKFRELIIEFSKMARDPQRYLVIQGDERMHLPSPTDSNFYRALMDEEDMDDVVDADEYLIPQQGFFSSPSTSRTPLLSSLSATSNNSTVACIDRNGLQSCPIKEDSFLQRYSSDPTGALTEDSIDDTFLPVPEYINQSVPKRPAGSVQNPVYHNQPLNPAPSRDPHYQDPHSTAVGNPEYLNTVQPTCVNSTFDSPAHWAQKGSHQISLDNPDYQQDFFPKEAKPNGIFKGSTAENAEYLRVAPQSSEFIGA

SMILES | inhibition [2] | IC50 [6] | also measured
C#Cc1cccc(Nc2nc(Nc3cc(C)ccc3F)nc3cc(OC)c(OC)cc23)c1 | Active | – | IC50 [1]: 4.5 µM
COc1cc2nc(Cl)nc(Nc3cccc(O)c3)c2cc1OC | – | > 40 µM | inhibition [3]: inactive; inhibition [4]: inactive; Activity [5]: inactive
COc1cc2nc(Cl)nc(Nc3ccc(Oc4ccccc4)cc3)c2cc1OC | – | 15.3 µM | –
C#Cc1cccc(Nc2nc(Nc3ccc(Oc4ccc(C#N)cc4)cc3)nc3cc(OC)c(OC)cc23)c1 | Active | – | IC50 [1]: 14.5 µM
Clc1nccc(NCc2ccccc2)n1 | inactive | > 40 µM | –
Clc1nccc(Nc2ccc(Oc3ccccc3)cc2)n1 | inactive | > 40 µM | –
C#Cc1cccc(Nc2ccnc(Cl)n2)c1 | inactive | > 40 µM | –
C#Cc1cccc(N(C)c2nc(Cl)nc3cc(OC)c(OC)cc23)c1 | – | 12.3 µM | –
C#Cc1cccc(Nc2nc(Cl)nc3cc(OC)c(OC)cc23)c1 | – | – | IC50 [7]: > 8 µM
COc1cc2nc(Cl)nc(Nc3cc(C)ccc3F)c2cc1OC | – | > 40 µM | –
C#Cc1cccc(Nc2nc(Nc3ccc(Cl)c(C(F)(F)F)c3)nc3cc(OC)c(OC)cc23)c1 | Active | – | IC50 [1]: 6.8 µM
COc1cc2nc(Cl)nc(Nc3cccc(Oc4ccc(C#N)cc4)c3)c2cc1OC | – | > 40 µM | –
COc1cc2nc(Cl)nc(Nc3ccc(Cl)c(C(F)(F)F)c3)c2cc1OC | – | 8.8 µM | –
C#Cc1cccc(Nc2ccnc(Nc3cccc(C#C)c3)n2)c1 | Active | 3.7 µM | –
C#Cc1cccc(Nc2nc(Nc3cccc(Cl)c3)nc3cc(OC)c(OC)cc23)c1 | Active | – | IC50 [1]: 7.1 µM
COc1cc2nc(Cl)nc(NCc3ccccc3)c2cc1OC | – | 19.8 µM | –
COc1cc2nc(Cl)nc(Nc3cccc(Cl)c3)c2cc1OC | – | 16.5 µM | –
C#Cc1cccc(Nc2nc(Nc3ccc(Oc4ccccc4)cc3)nc3cc(OC)c(OC)cc23)c1 | Active | – | inhibition [8]: inactive; inhibition [9]: Dose-dependent effect; inhibition [3]: Active; inhibition [4]: Active; Activity [5]: Active; Activity [10]: Active; Activity [11]: Active; inhibition [12]: inactive; IC50 [1]: 2.8 µM; Activity [13]: Dose-dependent effect
FC(F)(F)c1cc(Nc2ccnc(Cl)n2)ccc1Cl | inactive | > 40 µM | –
C#Cc1cccc(Nc2nc(NCc3ccccc3)nc3cc(OC)c(OC)cc23)c1 | Active | – | inhibition [8]: inactive; inhibition [3]: Active; inhibition [4]: Active; Activity [5]: Active; Activity [10]: Active; Activity [11]: Active; IC50 [1]: 2.8 µM
C#Cc1cccc(Nc2nc(Nc3cccc(Oc4ccc(C#N)cc4)c3)nc3cc(OC)c(OC)cc23)c1 | Active | – | IC50 [1]: 3.9 µM
Clc1cccc(Nc2ccnc(Cl)n2)c1 | inactive | > 40 µM | –
FC(F)(F)c1cc(Nc2ccnc(Nc3ccc(Cl)c(C(F)(F)F)c3)n2)ccc1Cl | Active | 13.8 µM | –
COc1cc2nc(Cl)nc(Nc3ccc(O)c(C)c3)c2cc1OC | – | > 40 µM | –
